Active and inactive are the calls of the source. The calls are words filed in the database; no cut-off is given here.
Legend:
[1] = system: Human immunodeficiency virus 1; assay: Antiviral activity against HIV-1 Bal infected in 1 hr compound pretreated human ectocervical explant tissue assessed as inhibition of viral replication at 0.1 nM by RT-PCR; format: functional, organism-based
How it was run: (§1)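 Ectocervical explants were pretreated with drug for 1 h, then exposed to HIV-1BaL (two 50% tissue infectious doses, about 10^4 TCID50 on PM-1) for 2 h at 37°C with drug present. Explants were washed and cultured overnight, then cultured separately for 10 days. Tissue was proteinase K-digested and proviral LTR DNA measured by multiplex qPCR against β-actin (10 copies/10^5 cells sensitivity). Two donors, triplicate.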

[2] = Cytotoxicity against human TZM-bl cells after 24 hrs by MTT assay; format: cell-based
How it was run: (§2)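 Uninfected PM-1 or TZM-bl cells were exposed to drug and viability measured by MTT dye reduction as a percentage of untreated controls. CC50 was derived by nonlinear regression.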

[3] = Cytotoxicity against human PM1 cells after 24 hrs by MTT assay; format: cell-based; how it was run: as §2
[4] = system: Human immunodeficiency virus 1; assay: Antiviral activity against HIV-1 Bal infected in human PM1 cells after 7 days by RT assay; format: functional, organism-based; conditions: Human immunodeficiency virus 1, Bal, PM1, 168 h
How it was run: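 PM-1 cells (4 x 10^4/well) were infected with HIV-1BaL or HIV-1RF (200 TCID50/ml) and cultured 7 days with drug. Replication was measured as reverse transcriptase in supernatant versus untreated wells. IC50 was obtained by nonlinear regression.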

[5] = Selectivity index, ratio of CC50 for human PM1 cells to IC50 for HIV-1 Bal; format: functional
How it was run: (§3)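 Selectivity index is CC50/IC50, using values determined in the same time period. CC50 was measured by MTT for TZM-bl and PM-1 cells and by trypan blue exclusion after 14 days for macrophages. Both were fitted by nonlinear regression.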

[6] = Selectivity index, ratio of CC50 for human monocyte derived macrophages to IC50 for HIV-1 Bal; format: functional; how it was run: as §3
[7] = Selectivity index, ratio of CC50 for human PM1 cells to IC50 for HIV-1 RF; format: functional; how it was run: as §3
[8] = system: Human immunodeficiency virus 1; assay: Antiviral activity against HIV-1 subtype CRF02_AG V022808 infected in human MT4 cells assessed as inhibition of viral replication relative to HIV-1 3B; format: functional
How it was run: (§4)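 MT-4 cells (3 x 10^4/well) infected with site-directed mutants or recombinant clinical isolates (200 TCID50/well) with drug, cultured 3 to 5 days. Viability read by MTT colorimetric antivirogram assay. IC50 by nonlinear regression; fold change = IC50 for the test isolate / IC50 for wild-type HIV-1 IIIB tested in parallel (mean or median).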

[9] = system: Human immunodeficiency virus 1; assay: Antiviral activity against HIV-1 subtype CRF02_AG V022825 infected in human MT4 cells assessed as inhibition of viral replication relative to HIV-1 3B; format: functional; how it was run: as §4
[10] = system: Human immunodeficiency virus 1; assay: Antiviral activity against HIV-1 subtype CRF01_AE V029521 infected in human MT4 cells assessed as inhibition of viral replication relative to HIV-1 3B; format: functional
How it was run: (§5)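 Recombinant clinical HIV-1 isolates (200 TCID50/well) were tested in MT-4 cells (3 x 10^4/well) over 3–5 days, with an MTT viability read-out. IC50 was fitted by nonlinear regression. Fold change is the isolate IC50 divided by the HIV-1IIIB IC50, tested in parallel.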

[11] = system: Human immunodeficiency virus 1; assay: Antiviral activity against HIV-1 subtype B V022814 infected in human MT4 cells assessed as inhibition of viral replication relative to HIV-1 3B; format: functional; how it was run: as §4
[12] = system: Human immunodeficiency virus 1; assay: Antiviral activity against HIV-1 subtype C V022816 infected in human MT4 cells assessed as inhibition of viral replication relative to HIV-1 3B; format: functional; how it was run: as §5
[13] = system: Human immunodeficiency virus 1; assay: Antiviral activity against HIV-1 subtype CRF05_DF V022823 infected in human MT4 cells assessed as inhibition of viral replication relative to HIV-1 3B; format: functional; how it was run: as §4
[14] = system: Human immunodeficiency virus 1; assay: Antiviral activity against HIV-1 subtype F V029522 infected in human MT4 cells assessed as inhibition of viral replication relative to HIV-1 3B; format: functional; how it was run: as §4
[15] = system: Human immunodeficiency virus 1; assay: Antiviral activity against HIV-1 subtype H V022827 harboring NNRTI V179I mutant infected in human MT4 cells assessed as inhibition of viral replication relative to HIV-1 3B; format: functional; how it was run: as §4
[16] = system: Human immunodeficiency virus 1; assay: Antiviral activity against HIV-1 subtype H V029523 harboring NNRTI K101Q and V179I mutant infected in human MT4 cells assessed as inhibition of viral replication relative to HIV-1 3B; format: functional; how it was run: as §4
[17] = system: Human immunodeficiency virus 1; assay: Antiviral activity against HIV-1 SM012 harboring NNTRI 108I mutant infected in human MT4 cells assessed as inhibition of viral replication relative to HIV-1 3B; format: functional; how it was run: as §4
[18] = system: Human immunodeficiency virus 1; assay: Antiviral activity against HIV-1 Bal infected in 1 hr compound pretreated human ectocervical explant tissue assessed as inhibition of viral replication by RT-PCR; format: functional, organism-based; how it was run: as §1
[19] = system: Human immunodeficiency virus 1; assay: Antiviral activity against HIV-1 Bal infected in 1 hr compound pretreated human ectocervical explant tissue assessed as inhibition of provirus formation at 1 nM by RT-PCR; format: functional; conditions: Human immunodeficiency virus 1, Bal; how it was run: as §1
[20] = system: Human immunodeficiency virus 1; assay: Antiviral activity against HIV-1 Bal infected in human cervical tissue explants assessed as inhibition of dissemination of virus via migratory cells after 2 hrs in presence of 12.5% whole semen; format: functional, organism-based
How it was run: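 Cervical explants were exposed to HIV-1BaL plus drug for 2 h in cervical mucus simulant or whole semen (final 12.5%), then washed. Migratory cells were cocultured with PM-1 indicator cells and infection read as p24 in coculture supernatant.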

[21] = system: Human immunodeficiency virus 1; assay: Antiviral activity against HIV-1 Bal infected in 2 hrs 100 nM compound pretreated human ectocervical explant tissue assessed as prolonged inhibition of viral infection post compound removal; format: functional
How it was run: (§6)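 Ectocervical explants were exposed to drug (0.01–10 µM) for 2 or 24 h at 37°C and washed. They received HIV-1BaL (2 h) on day 0, 2, 4 or 6 after drug removal, with no drug present. Read-outs at 10 days post-exposure: explant p24 ELISA, tissue proviral DNA by qPCR, and p24 in migratory cell–PM-1 cocultures. Three donors (2 h) or two donors (24 h), triplicate.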

[22] = system: Human immunodeficiency virus 1; assay: Antiviral activity against HIV-1 Bal infected in 2 hrs 10000 nM compound pretreated human ectocervical explant tissue assessed as prolonged inhibition of viral infection post compound removal measured after 6 days post compound removal; format: functional; how it was run: as §6
[23] = system: Human immunodeficiency virus 1; assay: Antiviral activity against HIV-1 Bal infected in 24 hrs 100 to 1000 nM compound pretreated human ectocervical explant tissue assessed as prolonged inhibition of viral infection post compound removal measured after 6 days post compound removal; format: functional; how it was run: as §6
[24] = system: Human immunodeficiency virus 1; assay: Antiviral activity against HIV-1 SF162 infected in hu-SCID mouse assessed as protection from viral infection at 225 uM; format: functional; conditions: Human immunodeficiency virus 1, SF162 ISOLATE
[25] = system: Human immunodeficiency virus 1; assay: Antiviral activity against HIV-1 Bal infected in human TZM-bl cells after 24 hrs by luciferase reporter assay; conditions: Human immunodeficiency virus 1, Bal
[26] = system: Human immunodeficiency virus 1; assay: Antiviral activity against HIV-1 Bal infected in human monocyte derived macrophages after 14 days by p24 assay; conditions: Human immunodeficiency virus 1, Bal, 336 h

Cc1cc(C)c(Nc2ccnc(Nc3ccc(C#N)cc3)n2)c(C)c1 [DAPIVIRINE]
inhibition [1]: Active
CC50 at 24 h [2]: 20400 nM
CC50 at 24 h [3]: 11000 nM
IC50 [4]: 6 nM
Selectivity Index [5]: 1833
Selectivity Index [6]: 8333
Selectivity Index [7]: 4583
Ratio IC50 [8]: 1
Ratio IC50 [9]: 0.8
Ratio IC50 [10]: 3.5
Ratio IC50 [11]: 0.8
Ratio IC50 [12]: 1.8
Ratio IC50 [13]: 0.7
Ratio IC50 [14]: 1.5
Ratio IC50 [15]: 0.9
Ratio IC50 [16]: 1.4
Ratio IC50 [17]: 1
Activity [18]: Dose-dependent effect
IC50 ([18]; Human immunodeficiency virus 1, Bal): 0.2 nM
inhibition at 0.001 µM [19]: > 99%
inhibition [20]: Active
inhibition (INH) [21]: 90%
inhibition (INH) [22]: 80%
inhibition (INH) [23]: 90%
inhibition in vivo at 225 µM [24]: 85.7%
IC50 [25]: 2.2 nM
IC50 [26]: 2.4 nM
